ChEMBL document CHEMBL1125205, “Phosphorus-containing inhibitors of HMG-CoA reductase. 2. Synthesis and biological activities of a series of substituted pyridines containing a hydroxyphosphinyl moiety” (J Med Chem, 1991)

These molecules were tested against T1, 3-hydroxy-3-methylglutaryl-coenzyme A reductase (Rattus norvegicus, UniProt P51639) (assay: In vitro for inhibition of rat HMG-CoA reductase.). Details: read-out: I50.
T1 sequence (P51639 whole entry): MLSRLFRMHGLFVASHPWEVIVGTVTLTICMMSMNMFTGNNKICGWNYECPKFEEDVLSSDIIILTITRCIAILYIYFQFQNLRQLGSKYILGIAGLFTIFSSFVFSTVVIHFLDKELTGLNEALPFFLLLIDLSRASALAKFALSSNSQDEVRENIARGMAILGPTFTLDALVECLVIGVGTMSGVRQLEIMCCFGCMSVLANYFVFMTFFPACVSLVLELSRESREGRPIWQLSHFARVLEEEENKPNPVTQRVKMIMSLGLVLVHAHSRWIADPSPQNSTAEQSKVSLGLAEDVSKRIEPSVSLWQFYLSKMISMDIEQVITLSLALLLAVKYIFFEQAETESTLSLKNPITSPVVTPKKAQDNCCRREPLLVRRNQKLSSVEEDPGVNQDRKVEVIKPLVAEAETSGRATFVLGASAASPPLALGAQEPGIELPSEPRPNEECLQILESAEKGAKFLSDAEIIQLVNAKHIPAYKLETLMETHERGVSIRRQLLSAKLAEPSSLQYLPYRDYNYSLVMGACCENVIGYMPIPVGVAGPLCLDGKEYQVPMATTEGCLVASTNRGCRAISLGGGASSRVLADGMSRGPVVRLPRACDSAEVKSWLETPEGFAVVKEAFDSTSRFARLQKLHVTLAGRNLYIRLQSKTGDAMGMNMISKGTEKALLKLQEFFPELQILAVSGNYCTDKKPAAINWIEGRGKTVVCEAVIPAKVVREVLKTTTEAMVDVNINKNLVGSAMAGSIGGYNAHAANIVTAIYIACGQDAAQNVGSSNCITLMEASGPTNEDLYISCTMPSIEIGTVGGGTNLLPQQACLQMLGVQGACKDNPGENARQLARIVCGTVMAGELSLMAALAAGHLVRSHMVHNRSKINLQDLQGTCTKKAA
Method in brief: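 Enzyme source: hepatic microsomes from cholestyramine-fed Sprague-Dawley rats. Final assay conditions: 0.04 M potassium phosphate pH 7.2, KCl, sucrose, EDTA, 10 mM DTT, 1% DMSO, 50-200 µg microsomal protein. Microsomes were preincubated with 2.7 mM NADPH for 15 min at 37 °C, then with compound for 15 min. 100 µM 14C-[D,L]-HMG-CoA was then added for 20 min at 37 °C. Read-out: 14C-mevalonate, corrected by 3H-mevalonate recovery. I50 taken from composite dose-response regressions, 2-5 experiments.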
`CC(C)c1nc(C(C)(C)C)cc(-c2ccc(F)cc2)c1/C=C/P(=O)(O)C[C@H](O)CC(=O)O` gave an IC50 of 3.2 nM.
`CC(C)c1nc(-c2cc(F)c(F)c(F)c2F)cc(-c2ccc(F)cc2)c1C#CP(=O)(O)C[C@H](O)CC(=O)O` showed an IC50 of 8.9 nM.
Molecule `Cc1c(-c2ccccc2)nc(C2CC2)c(/C=C/P(=O)(O)C[C@H](O)CC(=O)O)c1-c1ccc(F)cc1` has an IC50 of 2.5 nM.
`CC(C)c1nc(-c2ccccc2)cc(-c2ccc(F)cc2)c1CCP(=O)(O)C[C@H](O)CC(=O)O` showed an IC50 of 181 nM.
`Cc1cc(F)ccc1-c1cc(-c2ccccc2)nc(C(C)C)c1CCP(=O)(O)C[C@H](O)CC(=O)O` showed an IC50 of 115 nM.
Molecule `CC(C)c1nc(C23CC4CC(CC(C4)C2)C3)cc(-c2ccc(F)cc2)c1C#CP(=O)(O)C[C@H](O)CC(=O)O` has an IC50 of 43.8 nM.
`CC(C)c1nc(-c2cccc3ccccc23)cc(-c2ccc(F)cc2)c1C#CP(=O)(O)C[C@H](O)CC(=O)O` was tested, and the IC50 was 28.7 nM.
Molecule `CC(C)c1nc(-c2ccccc2)c(-c2ccccc2)c(-c2ccc(F)cc2)c1C#CP(=O)(O)C[C@H](O)CC(=O)O` has an IC50 of 15.6 nM.
For `CCc1c(-c2ccccc2)nc(C(C)C)c(CCP(=O)(O)C[C@H](O)CC(=O)O)c1-c1ccc(F)cc1`, the IC50 was 19.1 nM.
Molecule `Cc1nc(-c2ccccc2)c(C)c(-c2ccc(F)cc2)c1C#CP(=O)(O)C[C@H](O)CC(=O)O` has an IC50 of 1300 nM.
`CC(C)c1nc(-c2ccccc2Cc2ccccc2)cc(-c2ccc(F)cc2)c1C#CP(=O)(O)C[C@H](O)CC(=O)O` was tested, and the IC50 was 62.6 nM.
`Cc1cc(F)ccc1-c1cc(-c2ccccc2)nc(C(C)C)c1/C=C/P(=O)(O)C[C@H](O)CC(=O)O` showed an IC50 of 3.9 nM.
`Cc1cc(F)ccc1-c1cc(-c2ccccc2)nc(C(C)C)c1C#CP(=O)(O)C[C@H](O)CC(=O)O` was tested, and the IC50 was 156 nM.
With `CC(C)c1nc(-c2ccccc2)c(C(C)C)c(-c2ccc(F)cc2)c1C#CP(=O)(O)C[C@H](O)CC(=O)O` the IC50 was 9.8 nM.
`Cc1cc(-c2cc(-c3ccccc3)nc(C(C)C)c2C#CP(=O)(O)C[C@H](O)CC(=O)O)ccc1F` gave an IC50 of 22 nM.
With `CC(C)c1cc(-c2ccc(F)cc2)c(C#CP(=O)(O)C[C@H](O)CC(=O)O)c(C(C)C)n1` the IC50 was 80.9 nM.
`CC(C)c1cc(-c2ccccc2)nc(-c2ccc(F)cc2)c1/C=C/P(=O)(O)C[C@H](O)CC(=O)O` showed an IC50 of 45.3 nM.
`CC(C)(C)c1nc(-c2ccccc2)cc(-c2ccc(F)cc2)c1C#CP(=O)(O)C[C@H](O)CC(=O)O` showed an IC50 of 68.4 nM.
In the case of `O=C(O)C[C@@H](O)CP(=O)(O)C#Cc1c(-c2ccc(F)cc2)cc(-c2ccccc2)nc1C1CC1`, the IC50 is reported as 90.9 nM.
Work on `CC(C)c1nc(C2CC2)cc(-c2ccc(F)cc2)c1C#CP(=O)(O)C[C@H](O)CC(=O)O` yielded an IC50 of 4.2 nM.
`CCc1nc(-c2ccccc2)c(C)c(-c2ccc(F)cc2)c1/C=C/P(=O)(O)C[C@H](O)CC(=O)O` was tested, and the IC50 was 4.7 nM.
With `Cc1ccccc1-c1cc(-c2ccc(F)cc2)c(C#CP(=O)(O)C[C@H](O)CC(=O)O)c(C(C)C)n1` the IC50 was 32.6 nM.
With `Cc1cc(-c2ccc(F)cc2)c(C#CP(=O)(O)C[C@H](O)CC(=O)O)c(C(C)C)n1` the IC50 was 231 nM.
Work on `CC(C)c1nc(C2CCCCC2)cc(-c2ccc(F)cc2)c1C#CP(=O)(O)C[C@H](O)CC(=O)O` yielded an IC50 of 48.4 nM.
Work on `CC(C)c1nc(-c2cccs2)cc(-c2ccc(F)cc2)c1C#CP(=O)(O)C[C@H](O)CC(=O)O` yielded an IC50 of 14.6 nM.
For `Cc1c(-c2ccccc2)nc(C2CC2)c(CCP(=O)(O)C[C@H](O)CC(=O)O)c1-c1ccc(F)cc1`, the IC50 was 9.2 nM.
`CC(C)c1nc2c(c(-c3ccc(F)cc3)c1C#CP(=O)(O)C[C@H](O)CC(=O)O)CCCc1ccccc1-2` was tested, and the IC50 was 14.4 nM.
